“And” between values parts separate entries of the source, which are not always exact repeats. Equal values may be shown once.
Legend:
Assay type in all cases: toxicity, cell-based
[1] = tested on: HEK-293T; assay: Multiplex assay against HEK293T; conditions: human
Summary of the method: (§1)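 Live cells carried four stains from seeding: Hoechst33342, BioTracker Green Microtubule Cytoskeleton Dye, MitoTracker Red and Annexin V Alexa Fluor 680. They were imaged on a CQ1 microscope at 37°C and 5% CO2 after compound addition. Using CellPathfinder machine-learning gating, cells were split into Hoechst high-intensity objects or normal cells, normal cells into healthy, pyknosed or fragmented nuclei, and pyknosed cells into mitotic or apoptotic; tubulin, mitochondrial-mass and membrane-permeability phenotypes are per cents of healthy-nucleus cells.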

[2] = tested on: Fibroblast; assay: Multiplex assay against human fibroblast; summary of the method: as §1
[3] = tested on: U2OS; assay: Multiplex assay against U2OS; conditions: human; summary of the method: as §1
[4] = 12 h, 1 µM, compound concentration 1 uM
[5] = 12 h, 10 µM, compound concentration 10 uM
[6] = 24 h, 1 µM, compound concentration 1 uM
[7] = 24 h, 10 µM, compound concentration 10 uM
[8] = 48 h, 1 µM, compound concentration 1 uM
[9] = 48 h, 10 µM, compound concentration 10 uM

## O=C(NCc1cccc(O)c1)Nc1nc(-c2ccncc2)cs1
[1]; [4]
  Population Apoptotic (%): 7.14% and 10.34%
  Population Fragmented Nuclei (%): 2.92% and 3.91%
  Population Healthy Nuclei (%): 52.8% and 28.12%
  Population Hoechst High Intensity Objects (%): 0.24% and 0%
  Population Membrane Permeable-Phenotype (%): 0.92% and 0%
  Population Mitochondria Different-Phenotype (%): 22.12% and 19.44%
  Population Mitotic Cells (%): 92.86% and 89.66%
  Population Normal (%): 99.76% and 100%
  Population Pyknosed Nuclei (%): 44.28% and 67.97%
[1]; [5]
  Population Apoptotic (%): 7.43% and 12.61%
  Population Fragmented Nuclei (%): 2.74% and 5.1%
  Population Healthy Nuclei (%): 52.13% and 34.18%
  Population Hoechst High Intensity Objects (%): 0%
  Population Membrane Permeable-Phenotype (%): 4.09% and 0%
  Population Mitochondria Different-Phenotype (%): 19.88% and 13.43%
  Population Mitotic Cells (%): 92.57% and 87.39%
  Population Normal (%): 100%
  Population Pyknosed Nuclei (%): 45.12% and 60.71%
  Total Cell Count: 328 and 196
[1]; [6]
  Population Apoptotic (%): 13.54% and 22%
  Population Fragmented Nuclei (%): 2.1% and 4.17%
  Population Healthy Nuclei (%): 77.73% and 54.17%
  Population Hoechst High Intensity Objects (%): 0%
  Population Membrane Permeable-Phenotype (%): 0.54% and 0%
  Population Mitochondria Different-Phenotype (%): 3.78% and 6.15%
  Population Mitotic Cells (%): 86.46% and 78%
  Population Normal (%): 100%
  Population Pyknosed Nuclei (%): 20.17% and 41.67%
  Population Tubulin-Different-Phenotype (%): 3.51% and 9.23%
[1]; [7]
  Population Apoptotic (%): 12.64% and 13.27%
  Population Fragmented Nuclei (%): 3.74%
  Population Healthy Nuclei (%): 72.99% and 50.47%
  Population Hoechst High Intensity Objects (%): 0% and 0.93%
  Population Membrane Permeable-Phenotype (%): 1.1% and 0%
  Population Mitochondria Different-Phenotype (%): 5.86% and 10.19%
  Population Mitotic Cells (%): 87.36% and 86.73%
  Population Normal (%): 100% and 99.07%
  Population Pyknosed Nuclei (%): 23.26% and 45.79%
  Population Tubulin-Different-Phenotype (%): 5.86% and 3.7%
  Total Cell Count: 374 and 216
[1]; [8]
  Population Apoptotic (%): 17.39% and 25%
  Population Fragmented Nuclei (%): 2.27% and 10.14%
  Population Healthy Nuclei (%): 86.57% and 68.24%
  Population Hoechst High Intensity Objects (%): 0.16% and 0.67%
  Population Membrane Permeable-Phenotype (%): 5.42% and 4.95%
  Population Mitochondria Different-Phenotype (%): 14.95% and 15.84%
  Population Mitotic Cells (%): 82.61% and 75%
  Population Normal (%): 99.84% and 99.33%
  Population Pyknosed Nuclei (%): 11.17% and 21.62%
[1]; [9]
  Population Apoptotic (%): 22.81% and 34.48%
  Population Fragmented Nuclei (%): 4.16% and 5.49%
  Population Healthy Nuclei (%): 85.07% and 70.04%
  Population Hoechst High Intensity Objects (%): 0.19% and 0%
  Population Membrane Permeable-Phenotype (%): 4% and 0.6%
  Population Mitochondria Different-Phenotype (%): 19.78% and 24.1%
  Population Mitotic Cells (%): 77.19% and 65.52%
  Population Normal (%): 99.81% and 100%
  Population Pyknosed Nuclei (%): 10.78% and 24.47%
  Population Tubulin-Different-Phenotype (%): 0.89% and 5.42%
  Total Cell Count: 530 and 237
[2]; [4]
  Population Apoptotic (%): 12.12% and 27.78%
  Population Healthy Nuclei (%): 41.38% and 76.34%
  Population Hoechst High Intensity Objects (%): 0%
  Population Membrane Permeable-Phenotype (%): 4.17% and 1.41%
  Population Mitochondria Different-Phenotype (%): 6.94% and 9.15%
  Population Mitotic Cells (%): 87.88% and 72.22%
  Population Normal (%): 100%
  Population Pyknosed Nuclei (%): 37.93% and 19.35%
  Population Tubulin-Different-Phenotype (%): 8.33% and 6.34%
  Total Cell Count: 174 and 186
[2]; [5]
  Population Apoptotic (%): 9.52% and 18.18%
  Population Fragmented Nuclei (%): 11.37% and 4.05%
  Population Healthy Nuclei (%): 38.86% and 61.26%
  Population Hoechst High Intensity Objects (%): 0%
  Population Membrane Permeable-Phenotype (%): 7.32% and 2.21%
  Population Mitochondria Different-Phenotype (%): 15.85% and 13.97%
  Population Mitotic Cells (%): 90.48% and 81.82%
  Population Normal (%): 100%
  Population Pyknosed Nuclei (%): 49.76% and 34.68%
  Population Tubulin-Different-Phenotype (%): 13.41% and 29.41%
  Total Cell Count: 211 and 222
[2]; [6]
  Population Apoptotic (%): 25.49% and 48.15%
  Population Healthy Nuclei (%): 53.67% and 81.31%
  Population Hoechst High Intensity Objects (%): 0%
  Population Membrane Permeable-Phenotype (%): 3.16% and 0.62%
  Population Mitochondria Different-Phenotype (%): 12.63% and 6.83%
  Population Mitotic Cells (%): 74.51% and 51.85%
  Population Normal (%): 100%
  Population Pyknosed Nuclei (%): 28.81% and 13.64%
  Population Tubulin-Different-Phenotype (%): 11.58% and 6.21%
  Total Cell Count: 177 and 198
[2]; [7]
  Population Apoptotic (%): 13.79% and 23.26%
  Population Fragmented Nuclei (%): 8.5% and 3.62%
  Population Healthy Nuclei (%): 48% and 76.92%
  Population Hoechst High Intensity Objects (%): 0%
  Population Membrane Permeable-Phenotype (%): 0% and 2.94%
  Population Mitochondria Different-Phenotype (%): 7.29% and 8.82%
  Population Mitotic Cells (%): 86.21% and 76.74%
  Population Normal (%): 100%
  Population Pyknosed Nuclei (%): 43.5% and 19.46%
  Population Tubulin-Different-Phenotype (%): 17.71% and 29.41%
  Total Cell Count: 200 and 221
[2]; [8]
  Population Apoptotic (%): 55.56% and 38.46%
  Population Fragmented Nuclei (%): 16.05% and 5.73%
  Population Healthy Nuclei (%): 72.84% and 87.5%
  Population Hoechst High Intensity Objects (%): 0%
  Population Membrane Permeable-Phenotype (%): 0.85% and 0.6%
  Population Mitotic Cells (%): 44.44% and 61.54%
  Population Normal (%): 100%
  Population Pyknosed Nuclei (%): 11.11% and 6.77%
  Population Tubulin-Different-Phenotype (%): 3.39% and 6.55%
  Total Cell Count: 162 and 192
[2]; [9]
  Population Apoptotic (%): 16.67% and 18.42%
  Population Healthy Nuclei (%): 74.44% and 81.61%
  Population Hoechst High Intensity Objects (%): 0%
  Population Membrane Permeable-Phenotype (%): 0.6% and 1.65%
  Population Mitochondria Different-Phenotype (%): 12.05% and 3.3%
  Population Mitotic Cells (%): 83.33% and 81.58%
  Population Normal (%): 100%
  Population Pyknosed Nuclei (%): 13.45% and 17.04%
  Total Cell Count: 223
[3]; [4]
  Population Apoptotic (%): 37.74% and 30.77%
  Population Fragmented Nuclei (%): 4.64% and 3.9%
  Population Healthy Nuclei (%): 83.06% and 79.22%
  Population Hoechst High Intensity Objects (%): 0% and 0.65%
  Population Membrane Permeable-Phenotype (%): 0.84% and 1.64%
  Population Mitochondria Different-Phenotype (%): 0.28% and 9.02%
  Population Mitotic Cells (%): 62.26% and 69.23%
  Population Normal (%): 100% and 99.35%
  Population Pyknosed Nuclei (%): 12.3% and 16.88%
  Population Tubulin-Different-Phenotype (%): 1.96% and 0%
  Total Cell Count: 431 and 155
[3]; [5]
  Population Apoptotic (%): 52.63% and 52.17%
  Population Fragmented Nuclei (%): 2.65% and 6.96%
  Population Healthy Nuclei (%): 82.23% and 73.04%
  Population Hoechst High Intensity Objects (%): 0.26% and 0%
  Population Membrane Permeable-Phenotype (%): 1.61% and 4.76%
  Population Mitotic Cells (%): 47.37% and 47.83%
  Population Normal (%): 99.74% and 100%
  Population Pyknosed Nuclei (%): 15.12% and 20%
  Population Tubulin-Different-Phenotype (%): 2.9% and 0%
[3]; [6]
  Population Apoptotic (%): 47.5% and 43.18%
  Population Fragmented Nuclei (%): 2.77% and 4.12%
  Population Healthy Nuclei (%): 82.47% and 73.2%
  Population Hoechst High Intensity Objects (%): 0%
  Population Membrane Permeable-Phenotype (%): 1.12% and 3.52%
  Population Mitochondria Different-Phenotype (%): 0% and 5.63%
  Population Mitotic Cells (%): 52.5% and 56.82%
  Population Normal (%): 100%
  Population Pyknosed Nuclei (%): 14.76% and 22.68%
  Population Tubulin-Different-Phenotype (%): 0.67% and 0%
  Total Cell Count: 542 and 194
[3]; [7]
  Population Apoptotic (%): 44.26% and 50%
  Population Fragmented Nuclei (%): 3.67% and 6.77%
  Population Healthy Nuclei (%): 83.15% and 67.67%
  Population Hoechst High Intensity Objects (%): 0%
  Population Membrane Permeable-Phenotype (%): 1.82% and 5.56%
  Population Mitotic Cells (%): 55.74% and 50%
  Population Normal (%): 100%
  Population Pyknosed Nuclei (%): 13.17% and 25.56%
  Population Tubulin-Different-Phenotype (%): 1.82% and 1.11%
[3]; [8]
  Population Apoptotic (%): 50.98% and 51.79%
  Population Fragmented Nuclei (%): 4.55% and 3.91%
  Population Healthy Nuclei (%): 84.92% and 77.85%
  Population Hoechst High Intensity Objects (%): 0.1% and 0%
  Population Membrane Permeable-Phenotype (%): 0.12% and 2.09%
  Population Mitochondria Different-Phenotype (%): 0% and 3.35%
  Population Mitotic Cells (%): 49.02% and 48.21%
  Population Normal (%): 99.9% and 100%
  Population Pyknosed Nuclei (%): 10.54% and 18.24%
  Population Tubulin-Different-Phenotype (%): 1.22% and 1.26%
[3]; [9]
  Population Apoptotic (%): 60.92% and 61.11%
  Population Fragmented Nuclei (%): 2.84% and 9.2%
  Population Healthy Nuclei (%): 84.18% and 68.71%
  Population Hoechst High Intensity Objects (%): 0%
  Population Membrane Permeable-Phenotype (%): 1.6% and 6.25%
  Population Mitochondria Different-Phenotype (%): 0% and 18.75%
  Population Mitotic Cells (%): 39.08% and 38.89%
  Population Normal (%): 100%
  Population Pyknosed Nuclei (%): 12.99% and 22.09%
  Population Tubulin-Different-Phenotype (%): 1.24% and 0.89%

— ChEMBL document CHEMBL5724801, “EUbOPEN Chemogenomics Library - Multiplex” (2024)
